# Laboratory results published in ChEMBL document CHEMBL5058577, “EUbOPEN Chemogenomics Library 2 (Multiplex)” (2022).
# Tested on: U2OS
# Test: Multiplex assay against U2OS
# Format: toxicity, cell-based
# Conditions: human
# Summary of the method: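 Compound was added to live cells that had been stained at seeding with Hoechst33342, BioTracker Green Microtubule Cytoskeleton Dye, MitoTracker Red and Annexin V Alexa Fluor 680, and imaging followed on a CQ1 microscope at 37°C and 5% CO2. CellPathfinder machine-learning gating divided cells into Hoechst high-intensity objects or normal cells, normal cells into healthy, pyknosed or fragmented nuclei, and pyknosed cells into mitotic or apoptotic. Tubulin, mitochondrial-mass and membrane-permeability phenotypes are per cents of healthy-nucleus cells.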
# [1] = 12 h, 1 µM, compound concentration 1 uM, replicate 1
# [2] = 12 h, 1 µM, compound concentration 1 uM, replicate 2
# [3] = 12 h, 10 µM, compound concentration 10 uM, replicate 1
# [4] = 12 h, 10 µM, compound concentration 10 uM, replicate 2
# [5] = 24 h, 1 µM, compound concentration 1 uM, replicate 1
# [6] = 24 h, 1 µM, compound concentration 1 uM, replicate 2
# [7] = 24 h, 10 µM, compound concentration 10 uM, replicate 1
# [8] = 24 h, 10 µM, compound concentration 10 uM, replicate 2
# [9] = 48 h, 1 µM, compound concentration 1 uM, replicate 1
# [10] = 48 h, 1 µM, compound concentration 1 uM, replicate 2
# [11] = 48 h, 10 µM, compound concentration 10 uM, replicate 1
# [12] = 48 h, 10 µM, compound concentration 10 uM, replicate 2
compound,measurement,setting,value
CSc1nc(NC2CCCC2)c([N+](=O)[O-])c(NC2CCCC2)n1 [GS-39783],Population Apoptotic (%),[1],82%
same,Population Fragmented Nuclei (%),[1],25%
same,Population Healthy Nuclei (%),[1],66%
same,Population Hoechst High Intensity Objects (%),[1],2%
same,Population Membrane Permeable-Phenotype (%),[1],4%
same,Population Mitochondria Different-Phenotype (%),[1],3%
same,Population Mitotic Cells (%),[1],17%
same,Population Normal (%),[1],97%
same,Population Pyknosed Nuclei (%),[1],8%
same,Population Tubulin-Different-Phenotype (%),[1],1%
same,Total Cell Count,[1],209
same,Population Apoptotic (%),[2],80%
same,Population Fragmented Nuclei (%),[2],18%
same,Population Healthy Nuclei (%),[2],76%
same,Population Hoechst High Intensity Objects (%),[2],3%
same,Population Mitochondria Different-Phenotype (%),[2],0%
same,Population Mitotic Cells (%),[2],20%
same,Population Normal (%),[2],96%
same,Population Pyknosed Nuclei (%),[2],5%
same,Total Cell Count,[2],96
same,Population Apoptotic (%),[3],88%
same,Population Fragmented Nuclei (%),[3],30%
same,Population Healthy Nuclei (%),[3],63%
same,Population Hoechst High Intensity Objects (%),[3],3%
same,Population Membrane Permeable-Phenotype (%),[3],9%
same,Population Mitochondria Different-Phenotype (%),[3],5%
same,Population Mitotic Cells (%),[3],11%
same,Population Normal (%),[3],96%
same,Population Pyknosed Nuclei (%),[3],5%
same,Population Tubulin-Different-Phenotype (%),[3],4%
same,Total Cell Count,[3],322
same,Population Apoptotic (%),[4],100%
same,Population Fragmented Nuclei (%),[4],19%
same,Population Healthy Nuclei (%),[4],75%
same,Population Hoechst High Intensity Objects (%),[4],1%
same,Population Mitochondria Different-Phenotype (%),[4],0%
same,Population Mitotic Cells (%),[4],0%
same,Population Normal (%),[4],98%
same,Population Pyknosed Nuclei (%),[4],4%
same,Population Tubulin-Different-Phenotype (%),[4],6%
same,Total Cell Count,[4],145
same,Population Apoptotic (%),[5],87%
same,Population Fragmented Nuclei (%),[5],22%
same,Population Healthy Nuclei (%),[5],64%
same,Population Hoechst High Intensity Objects (%),[5],2%
same,Population Membrane Permeable-Phenotype (%),[5],2%
same,Population Mitochondria Different-Phenotype (%),[5],1%
same,Population Mitotic Cells (%),[5],12%
same,Population Normal (%),[5],97%
same,Population Pyknosed Nuclei (%),[5],12%
same,Population Tubulin-Different-Phenotype (%),[5],1%
same,Total Cell Count,[5],269
same,Population Apoptotic (%),[6],84%
same,Population Fragmented Nuclei (%),[6],20%
same,Population Healthy Nuclei (%),[6],68%
same,Population Hoechst High Intensity Objects (%),[6],1%
same,Population Membrane Permeable-Phenotype (%),[6],1%
same,Population Mitotic Cells (%),[6],15%
same,Population Normal (%),[6],98%
same,Population Pyknosed Nuclei (%),[6],11%
same,Population Tubulin-Different-Phenotype (%),[6],0%
same,Total Cell Count,[6],119
same,Population Apoptotic (%),[7],85%
same,Population Fragmented Nuclei (%),[7],26%
same,Population Healthy Nuclei (%),[7],66%
same,Population Hoechst High Intensity Objects (%),[7],2%
same,Population Membrane Permeable-Phenotype (%),[7],6%
same,Population Mitochondria Different-Phenotype (%),[7],6%
same,Population Mitotic Cells (%),[7],14%
same,Population Normal (%),[7],97%
same,Population Pyknosed Nuclei (%),[7],6%
same,Population Tubulin-Different-Phenotype (%),[7],4%
same,Total Cell Count,[7],341
same,Population Apoptotic (%),[8],88%
same,Population Fragmented Nuclei (%),[8],18%
same,Population Healthy Nuclei (%),[8],75%
same,Population Hoechst High Intensity Objects (%),[8],3%
same,Population Membrane Permeable-Phenotype (%),[8],9%
same,Population Mitochondria Different-Phenotype (%),[8],2%
same,Population Mitotic Cells (%),[8],11%
same,Population Normal (%),[8],96%
same,Population Pyknosed Nuclei (%),[8],5%
same,Population Tubulin-Different-Phenotype (%),[8],5%
same,Total Cell Count,[8],164
same,Population Apoptotic (%),[9],88%
same,Population Fragmented Nuclei (%),[9],18%
same,Population Healthy Nuclei (%),[9],70%
same,Population Hoechst High Intensity Objects (%),[9],1%
same,Population Membrane Permeable-Phenotype (%),[9],3%
same,Population Mitochondria Different-Phenotype (%),[9],1%
same,Population Mitotic Cells (%),[9],11%
same,Population Normal (%),[9],98%
same,Population Pyknosed Nuclei (%),[9],11%
same,Population Tubulin-Different-Phenotype (%),[9],1%
same,Total Cell Count,[9],382
same,Population Apoptotic (%),[10],92%
same,Population Fragmented Nuclei (%),[10],21%
same,Population Healthy Nuclei (%),[10],71%
same,Population Hoechst High Intensity Objects (%),[10],0%
same,Population Mitotic Cells (%),[10],7%
same,Population Normal (%),[10],100%
same,Population Pyknosed Nuclei (%),[10],7%
same,Population Tubulin-Different-Phenotype (%),[10],3%
same,Total Cell Count,[10],185
same,Population Apoptotic (%),[11],89%
same,Population Fragmented Nuclei (%),[11],23%
same,Population Healthy Nuclei (%),[11],67%
same,Population Hoechst High Intensity Objects (%),[11],2%
same,Population Membrane Permeable-Phenotype (%),[11],5%
same,Population Mitochondria Different-Phenotype (%),[11],1%
same,Population Mitotic Cells (%),[11],10%
same,Population Normal (%),[11],97%
same,Population Pyknosed Nuclei (%),[11],8%
same,Population Tubulin-Different-Phenotype (%),[11],2%
same,Total Cell Count,[11],462
same,Population Apoptotic (%),[12],85%
same,Population Fragmented Nuclei (%),[12],12%
same,Population Healthy Nuclei (%),[12],81%
same,Population Hoechst High Intensity Objects (%),[12],0%
same,Population Membrane Permeable-Phenotype (%),[12],4%
same,Population Mitochondria Different-Phenotype (%),[12],3%
same,Population Mitotic Cells (%),[12],14%
same,Population Normal (%),[12],99%
same,Population Pyknosed Nuclei (%),[12],6%
same,Population Tubulin-Different-Phenotype (%),[12],3%
same,Total Cell Count,[12],231
